The list is not random: actives were taken first. Their share in the collection is about 3.5%.
MITF TRPM1 HTS – increases MITF-driven TRPM1 promoter luciferase signal | SK-MEL-5 TRPM1-promoter luciferase, 24 h; % of positive control, neutral wells = 0 | activation, % at 12.5 µM | 0.75% of 300,000 active;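 active = mean activation of at least 80% with every replicate also reaching 80%; inconclusive = mean reaches 80% but some replicate falls short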;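 also: 0% = neutral control wells and 100% = parthenolide positive control wells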
esBAF inh – blocks esBAF chromatin remodeling in mouse ES cells; Bmi1-luciferase knock-in reporter, 24 h; 100% = twice the neutral-well signal; reporter increase, % at 12.5 µM; 2% of 350,000 active; AID 602393; in the data active = activation above about 40%; inconclusive = no clear call, values can overlap the other calls;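 also: 0% = median of the plate's neutral control wells and 100% = double that signal; a rise in the Bmi1 reporter signal indicates esBAF inhibition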
Wnt act – Wnt/beta-catenin pathway activation | activation, % at 9.35 µM | 1.2% of 300,000 active | Wnt/beta-catenin reporter cell assay, activator, plate reader; in the data active = activation above about 30%, passing the limit was not always enough; inconclusive = no clear call, values can overlap the other calls;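 also: 0% = neutral control wells and 100% = positive control wells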
Env fusion inh – HIV envelope-mediated fusion inhibition; AID 651610; 1.1% of 360,000 active; inhibition, % at 12.3 µM; HeLa-JRFL Env/CEM21 cell fusion, luciferase;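 active = mean replicate inhibition score of at least 50 and every replicate individually at or above 50; inconclusive = only one of the two criteria met; inactive = mean below 50 and not all replicates reaching 50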;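 also: 0% = plate neutral controls and 100% = maraviroc near 300 nM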
ERAP1 HTS inh – blocks human ERAP1 aminopeptidase activity | recombinant ERAP1, Leu-AMC fluorescence, 60 min | inhibition, % at 10.7 µM | 0.15% of 340,000 active | AID 652197;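 active = mean replicate inhibition of at least 30%, or all replicates individually reaching that 30% level; inactive = mean below 30% and not every replicate reaching it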;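 also: 0% = neutral control wells and 100% = L-leucinethiol positive control wells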
Target sequence (Q9NZ08 whole entry, looked up): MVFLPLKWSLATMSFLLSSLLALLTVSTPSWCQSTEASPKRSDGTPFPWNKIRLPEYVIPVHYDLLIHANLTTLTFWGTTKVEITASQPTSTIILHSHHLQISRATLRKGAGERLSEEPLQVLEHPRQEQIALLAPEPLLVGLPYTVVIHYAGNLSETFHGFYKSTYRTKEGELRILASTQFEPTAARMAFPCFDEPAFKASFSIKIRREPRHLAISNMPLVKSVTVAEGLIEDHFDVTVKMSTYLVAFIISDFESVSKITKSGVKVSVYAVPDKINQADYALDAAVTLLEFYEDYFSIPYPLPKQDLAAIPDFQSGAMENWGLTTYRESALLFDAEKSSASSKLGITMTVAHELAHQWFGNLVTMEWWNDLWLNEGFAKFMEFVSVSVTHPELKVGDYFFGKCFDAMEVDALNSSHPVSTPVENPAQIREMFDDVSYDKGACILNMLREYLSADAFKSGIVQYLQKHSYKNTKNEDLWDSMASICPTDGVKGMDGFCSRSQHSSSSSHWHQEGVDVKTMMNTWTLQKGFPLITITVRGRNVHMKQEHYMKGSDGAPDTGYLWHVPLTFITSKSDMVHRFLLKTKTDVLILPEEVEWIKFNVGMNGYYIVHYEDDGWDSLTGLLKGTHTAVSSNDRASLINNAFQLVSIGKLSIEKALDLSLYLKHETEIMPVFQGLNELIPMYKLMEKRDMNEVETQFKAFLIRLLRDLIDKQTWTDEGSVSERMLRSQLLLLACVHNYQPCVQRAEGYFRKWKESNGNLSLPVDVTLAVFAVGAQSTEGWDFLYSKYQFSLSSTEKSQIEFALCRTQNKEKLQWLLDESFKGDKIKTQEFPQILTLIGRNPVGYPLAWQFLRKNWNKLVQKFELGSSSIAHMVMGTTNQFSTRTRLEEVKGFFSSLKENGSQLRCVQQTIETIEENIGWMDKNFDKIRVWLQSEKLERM
Cneo AK release – causes C. neoformans cell lysis; adenylate kinase release luminescence, 4 h; normalised: neutral wells 0, clomiphene wells 100; lysis activity, % at 15 µM; 0.2% of 360,000 active; AID 651654;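 active = mean lysis activity across replicates of at least 80%, whatever share of replicates individually reach that level; inactive = mean lysis activity below 80%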
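read-out = cell lysis signal | test system = log-phase Cryptococcus neoformans yeast cells | input = cells at 5 × 10^6 per mL | medium = fresh YPD growth medium | signal = luminescent adenylate kinase detection reagent | timing = 4 h at 37 °C static, read 1 h later | dosing = single dose | controls = Clomiphene as positive lysis control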
The depositor's hits bear a star; [ ] = remark or other dose.

Screening Cc1ccc2nc(-c3ccc(NC(=O)CCN4C(=O)c5ccccc5C4=O)cc3)sc2c1 returned MITF TRPM1 HTS 22.7, Wnt act 16.9, Env fusion inh -216.9, ERAP1 HTS inh -3.0 and Cneo AK release -16.5.
COCCNC(=O)C[C@@H]1CC[C@@H]2[C@H](COC[C@@H](O)CN2S(=O)(=O)c2ccccc2C)O1 was read as esBAF inh -18.3, ERAP1 HTS inh -0.6 and Cneo AK release 90.7*.
Screening O=C(O)c1cccc(-c2csc(C(O)c3cccc(Cl)c3)n2)c1 (stereo unspecified) returned esBAF inh 47.8*, Wnt act -1.3, Env fusion inh -10.0, ERAP1 HTS inh -6.4 and Cneo AK release 1.0.
`NC(=O)c1ccccc1N/C=C/C(=O)c1ccc(Cl)cc1` gave MITF TRPM1 HTS 17.5, Wnt act 0.5, Env fusion inh -347.9 and Cneo AK release -3.1.
For C[C@H]1CCCCO[C@H](CN(C)C(=O)Nc2ccc(F)cc2)[C@@H](C)CN([C@@H](C)CO)C(=O)c2cc(NS(=O)(=O)c3ccc(Cl)cc3)ccc2O1 the results were esBAF inh -4.9, Env fusion inh 3.3[16.7 µM], ERAP1 HTS inh 2.0 and Cneo AK release 84.7*.
Screening Nc1cc2c(cc1N)-c1ccccc1C2 returned MITF TRPM1 HTS 31.9, esBAF inh 29.1, Wnt act 16.8, Env fusion inh -17.4, ERAP1 HTS inh -0.4 and Cneo AK release -4.4.
For Cn1c(=O)c2c(nc(SCCN3CCOCC3)n2Cc2ccc(F)cc2)n(C)c1=O the results were MITF TRPM1 HTS 51.6, esBAF inh 56.4* and Cneo AK release -2.1.
For CCN(CC)c1ccc2nc3ccc(N)cc3[n+](-c3ccccc3)c2c1 the results were MITF TRPM1 HTS -92.9, esBAF inh -81.6, Wnt act -17.9, Env fusion inh 71.6*, ERAP1 HTS inh 2.3 and Cneo AK release -5.7.
Screening C[n+]1ccc(/C=C/c2c[nH]c3ccc(F)cc23)cc1 returned MITF TRPM1 HTS -17.4, esBAF inh 7.6, Wnt act -14.7, Env fusion inh 59.4*, ERAP1 HTS inh 3.8 and Cneo AK release 0.5.
For CC(C)(C)c1ccc(SCCc2ccccn2)cc1 the results were MITF TRPM1 HTS 102.4*, Wnt act 60.6*, Env fusion inh -72.5 and ERAP1 HTS inh -3.9.
`COC(=O)C[C@H]1CC[C@@H]2[C@H](COC[C@H](O)CN2S(=O)(=O)c2ccc(F)cc2)O1` gave esBAF inh -8.8, Env fusion inh -1.8[16.7 µM], ERAP1 HTS inh -3.3 and Cneo AK release 41.2.
Cc1cc(C)c(-c2csc(NC(=O)C3=COCCO3)n2)cc1C was read as MITF TRPM1 HTS 71.3, Wnt act 16.9, Env fusion inh -24.9, ERAP1 HTS inh 2.5 and Cneo AK release -1.0.
C[C@@H]1CN([C@@H](C)CO)C(=O)c2cccc(NC(=O)c3ccc(-c4nccs4)cc3)c2O[C@H]1CN(C)C(=O)Nc1ccc(C(F)(F)F)cc1 was read as esBAF inh 8.2, ERAP1 HTS inh -0.5 and Cneo AK release 0.6.
`COc1ccccc1-c1nnc(Sc2nc([N+](=O)[O-])nn2C)o1` gave MITF TRPM1 HTS -57.3, esBAF inh -1.9 and Env fusion inh 126.3*.
Screening C[C@H](CO)N1C[C@H](C)[C@@H](CN(C)C(=O)OCc2ccccc2)OCc2cnnn2CCCC1=O returned esBAF inh 3.5, Env fusion inh 8.9[16.7 µM], ERAP1 HTS inh 3.0 and Cneo AK release 4.3.
`Cc1ccc2occ(/C=C/C(=O)c3ccccc3O)c(=O)c2c1` gave MITF TRPM1 HTS 77.0, esBAF inh 51.2*, Wnt act 4.0 and Cneo AK release -0.5.
Screening Cc1ccc(NC(=O)CC2Nc3ccccc3NC2=O)cc1Cl (stereo unspecified) returned MITF TRPM1 HTS -0.6, esBAF inh 38.9, Wnt act -0.3 and Cneo AK release -5.2.
Screening CC(=O)Nc1ccc(/C=C2\Sc3ccccc3C2=O)cc1 returned Wnt act 8.1, Env fusion inh -294.7 and ERAP1 HTS inh -3.9.
`CC(NCC(O)COc1ccc(Br)cc1)c1ccccc1` (stereo unspecified) gave MITF TRPM1 HTS 11.7, esBAF inh 2.4, Wnt act -1.5, Env fusion inh 18.6, ERAP1 HTS inh -5.1 and Cneo AK release 11.3.
Screening O=C(Cn1nnc(-c2ccc(OCc3ccccc3F)cc2)n1)N1CCOCC1 returned MITF TRPM1 HTS 75.8, esBAF inh 41.0*, Env fusion inh -11.7 and Cneo AK release 2.4.
`C[C@H]1CN([C@@H](C)CO)C(=O)c2cccc(NS(=O)(=O)c3cccs3)c2O[C@@H]1CN(C)Cc1ccc(-c2ccccc2)cc1` gave esBAF inh -2.2, ERAP1 HTS inh 2.7 and Cneo AK release 2.0.
For C[C@@H]1CN([C@H](C)CO)C(=O)Cc2cc(NC(=O)Cc3ccccc3)ccc2O[C@H]1CN(C)S(=O)(=O)c1ccccc1 the results were esBAF inh -2.1, Env fusion inh 21.0[16.7 µM], ERAP1 HTS inh 1.0 and Cneo AK release 1.9.
For CC(c1nc2ccccc2c(=O)[nH]1)N(C)CCOc1ccc(Cl)cc1 (stereo unspecified) the results were MITF TRPM1 HTS -6.6, Wnt act -2.9, Env fusion inh 97.4*, ERAP1 HTS inh -0.6 and Cneo AK release 2.7.
Screening CCC(CC)c1nnc(NC(=O)c2cc(-c3ccccc3)nc3ccccc23)s1 returned MITF TRPM1 HTS -4.5.
For C[C@H]1CCCCO[C@@H](CN(C)Cc2ccncc2)[C@@H](C)CN([C@@H](C)CO)C(=O)c2cc(NC(=O)Nc3ccccc3)ccc2O1 the results were Env fusion inh 57.8*[16.7 µM], ERAP1 HTS inh -1.1 and Cneo AK release 99.5*.
For O=C(C[C@H]1C[C@@H]2c3cc(NC(=O)Nc4ccc(C(F)(F)F)cc4)ccc3O[C@@H]2[C@H](CO)O1)NCCc1ccccc1 the results were esBAF inh -4.8, Env fusion inh 24.2[16.7 µM], ERAP1 HTS inh 1.6 and Cneo AK release -3.4.
For Cc1cc(C)c(NN=c2c(=O)c3ccccc3c2=O)c(C)c1 the results were MITF TRPM1 HTS 116.0*, esBAF inh 30.3, Wnt act 21.0, Env fusion inh -42.1 and Cneo AK release 8.5.
Screening Nc1cc(N)nc(SCCOc2ccccc2)n1 returned MITF TRPM1 HTS 56.2, esBAF inh 37.9 and Cneo AK release 0.5.
For COc1ccc(-c2c(S(=O)(=O)c3ccccc3)cnn2-c2ccccc2)cc1 the results were MITF TRPM1 HTS -1.1, esBAF inh -7.0, Env fusion inh 62.9* and Cneo AK release 11.9.
For C(=N\Nc1nc2ccccc2s1)/c1ccccn1 the results were Wnt act -12.1 and Env fusion inh -2.1.
For Cc1ccc(SCC(=O)NC(C)(C)C)cc1 the results were esBAF inh 55.8*, Wnt act 33.2* and Env fusion inh -60.2.
CN(Cc1ccco1)c1ncnc2ccc(-c3ccc4c(c3)OCO4)cc12 was read as MITF TRPM1 HTS -24.9, esBAF inh -3.4, Wnt act -9.4, ERAP1 HTS inh -3.2 and Cneo AK release 2.3.
`CN(C)c1ccc(N=Nc2cccc(F)c2)cc1` gave MITF TRPM1 HTS 48.8, esBAF inh -8.0, Wnt act 51.8*, Env fusion inh -102.2, ERAP1 HTS inh 1.1 and Cneo AK release -3.5.
